Laboratory results reported in ChEMBL document CHEMBL4152387, “Discovery of a Potent Grp94 Selective Inhibitor with Anti-Inflammatory Efficacy in a Mouse Model of Ulcerative Colitis” (J Med Chem, 2018).
Activity calls are given as the source filed them. The calls are words filed in the database; no cut-off is given here.

Tests used:
Canis lupus familiaris = species on record: Canis lupus familiaris; test: Inhibition of FITC-geldanamycin binding to dog GST-tagged GRP94 N41 deletion mutant (69 to 337 residues) expressed in Escherichia coli BL21star (DE3) at 100 uM after 4 hrs by FP assay relative to control
[1] = Inhibition of FITC-geldanamycin binding to dog GST-tagged GRP94 N41 deletion mutant (69 to 337 residues) expressed in Escherichia coli BL21star (DE3) after 4 hrs by GM-FITC-based FP assay; design: species or system Canis lupus familiaris
[2] = biological target: T1, Heat shock protein HSP 90-alpha (Homo sapiens, UniProt P07900); test: Inhibition of FITC-geldanamycin binding to human His-tagged HSP90alpha N-terminal domain (1 to 236 residues) expressed in Escherichia coli BL21star (DE3) at 100 uM after 4 hrs by FP assay relative to control
In short: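 Hsp90αN (15 nM final) with GM-FITC (6 nM final) and compound in HEPES/KCl/MgCl2 buffer pH 7.4 with NP40, DTT, BGG; 4 h at 4 °C in dark; FP at ex 485/em 535 nm; inhibition computed against GM-FITC-only and protein-plus-probe controls; n = 3.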

[3] = biological target: T1, Heat shock protein HSP 90-alpha; test: Inhibition of FITC-geldanamycin binding to HSP90alpha (unknown origin) incubated for 5 hrs by fluorescence polarization assay
Endoplasmin [4] = biological target: Endoplasmin (Canis lupus familiaris, UniProt P41148); test: Inhibition of FITC-geldanamycin binding to canine GRP94 incubated for 5 hrs by fluorescence polarization assay
Endoplasmin [5] = biological target: Endoplasmin (Homo sapiens, UniProt P14625); test: Binding affinity to GRP94 N-domain (unknown origin)
[6] = biological target: T1, Heat shock protein HSP 90-alpha; test: Inhibition of human recombinant HSP90alpha expressed in Escherichia coli by fluorescence polarization assay
Homo sapiens = species on record: Homo sapiens; test: Selectivity ratio of IC50 for inhibition of human recombinant HSP90alpha expressed in Escherichia coli by fluorescence polarization assay to IC50 for inhibition of GRP94 (unknown origin)
[7] = biological target: T1, Heat shock protein HSP 90-alpha; test: Inhibition of HSP90alpha in human PANC1 cells assessed as akt degradation at 1 uM after 36 hrs by Western blot analysis; type: cell-based
In short: (§1)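 Panc-1 cells treated 36 h; total protein lysate with protease/phosphatase inhibitors; equal protein by BCA on SDS-PAGE, PVDF, Western blot for Hsp70 and Akt, β-actin loading control; AT13387 reference.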

Heat shock protein HSP90 = Heat shock protein HSP90 (Homo sapiens, UniProt P07900+P08238); test: Inhibition of FITC-geldanamycin binding to human His-tagged HSP90alpha N-terminal domain (1 to 236 residues) expressed in Escherichia coli BL21star (DE3) after 4 hrs by FP assay relative to control
[8] = biological target: T1, Heat shock protein HSP 90-alpha; test: Inhibition of HSP90alpha in human PANC1 cells assessed as up-regulation of Hsp70 at 1 uM after 36 hrs by Western blot analysis; type: cell-based; in short: as §1

Endoplasmin (Canis lupus familiaris, UniProt P41148), sequence (P41148 whole entry): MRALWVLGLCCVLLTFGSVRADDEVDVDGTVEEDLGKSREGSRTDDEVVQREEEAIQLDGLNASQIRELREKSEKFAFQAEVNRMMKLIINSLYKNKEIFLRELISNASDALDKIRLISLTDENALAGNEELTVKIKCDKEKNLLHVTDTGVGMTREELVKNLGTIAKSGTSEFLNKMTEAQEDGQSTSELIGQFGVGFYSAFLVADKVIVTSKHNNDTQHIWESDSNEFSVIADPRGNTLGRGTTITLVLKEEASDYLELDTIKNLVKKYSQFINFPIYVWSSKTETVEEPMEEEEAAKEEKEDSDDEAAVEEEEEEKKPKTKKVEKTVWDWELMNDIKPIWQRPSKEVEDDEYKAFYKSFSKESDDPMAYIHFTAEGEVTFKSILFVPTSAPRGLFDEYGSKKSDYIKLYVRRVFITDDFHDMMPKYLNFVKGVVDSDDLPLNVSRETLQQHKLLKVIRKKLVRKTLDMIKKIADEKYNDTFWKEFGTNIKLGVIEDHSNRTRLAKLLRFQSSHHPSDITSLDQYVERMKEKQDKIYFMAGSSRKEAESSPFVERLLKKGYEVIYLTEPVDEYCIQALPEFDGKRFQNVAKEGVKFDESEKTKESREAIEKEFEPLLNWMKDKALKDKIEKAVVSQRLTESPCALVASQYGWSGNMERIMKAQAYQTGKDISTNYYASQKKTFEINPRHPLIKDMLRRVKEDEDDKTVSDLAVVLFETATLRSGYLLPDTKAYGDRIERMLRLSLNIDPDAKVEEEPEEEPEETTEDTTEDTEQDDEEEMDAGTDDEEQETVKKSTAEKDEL
Endoplasmin (Homo sapiens, UniProt P14625), sequence (P14625 whole entry): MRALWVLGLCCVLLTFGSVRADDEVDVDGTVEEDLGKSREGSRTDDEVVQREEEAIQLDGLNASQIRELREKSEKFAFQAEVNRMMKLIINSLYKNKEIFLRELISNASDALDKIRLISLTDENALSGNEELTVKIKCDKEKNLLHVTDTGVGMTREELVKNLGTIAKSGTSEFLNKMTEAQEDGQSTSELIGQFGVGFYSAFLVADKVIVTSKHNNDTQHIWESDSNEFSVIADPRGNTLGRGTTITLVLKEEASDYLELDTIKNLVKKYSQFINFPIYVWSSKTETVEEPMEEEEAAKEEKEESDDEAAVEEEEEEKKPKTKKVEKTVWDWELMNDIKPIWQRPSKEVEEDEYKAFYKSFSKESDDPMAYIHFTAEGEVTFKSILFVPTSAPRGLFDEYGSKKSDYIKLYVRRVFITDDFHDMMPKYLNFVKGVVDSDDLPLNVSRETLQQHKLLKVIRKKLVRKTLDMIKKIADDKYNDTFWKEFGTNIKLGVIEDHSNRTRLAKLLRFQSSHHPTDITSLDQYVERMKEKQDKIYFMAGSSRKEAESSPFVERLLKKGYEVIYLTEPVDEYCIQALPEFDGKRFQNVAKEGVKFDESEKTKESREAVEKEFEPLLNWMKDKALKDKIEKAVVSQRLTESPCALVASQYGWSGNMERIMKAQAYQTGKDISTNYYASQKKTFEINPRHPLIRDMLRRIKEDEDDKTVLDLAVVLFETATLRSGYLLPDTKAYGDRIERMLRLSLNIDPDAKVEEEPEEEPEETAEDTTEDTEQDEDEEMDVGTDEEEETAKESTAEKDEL

| Compound | inhibition (Canis lupus familiaris) | IC50 [1] | inhibition (INH) [2] | other results |
| --- | --- | --- | --- | --- |
| Cc1ccc(-c2ccc(N[C@H]3CC[C@H](O)CC3)c(C(N)=O)c2)cc1C | 100% | 710 nM | Not Active | – |
| CC(C)c1ccc(-c2ccc(NC3CCN(C(=O)C(N)C(C)C)CC3)c(C(N)=O)c2)cc1 (stereo unspecified) | 91% | 450 nM | Not Active | – |
| CC1(C)CC(=O)c2c(C(F)(F)F)nn(-c3ccc(C(N)=O)c(N[C@H]4CC[C@H](O)CC4)c3)c2C1 [SNX-2112] | 100% | 97 nM | – | – |
| NC(=O)c1cc(-c2ccc(-n3cccc3)cc2)ccc1N[C@H]1CC[C@H](O)CC1 | 0% | – | Not Active | – |
| NC(=O)c1cc(-c2ccc(Cl)cc2)ccc1N[C@H]1CC[C@H](O)CC1 | 100% | 170 nM | Not Active | – |
| CC[C@H](C)[C@H](N)C(=O)N1CCC(Nc2ccc(-c3ccc(C(C)C)cc3)cc2C(N)=O)CC1 | 92% | 470 nM | Not Active | – |
| Cc1cc(C)c(-c2ccc(N[C@H]3CC[C@H](O)CC3)c(C(N)=O)c2)c(C)c1 | 100% | 1110 nM | Not Active | – |
| NC(=O)c1cc(-c2ccc(Cl)c(Cl)c2)ccc1N[C@H]1CC[C@H](O)CC1 | 100% | 600 nM | Not Active | – |
| CC(C)C[C@H](N)C(=O)N1CCC(Nc2ccc(-c3ccc(C(C)C)cc3)cc2C(N)=O)CC1 | 89% | 480 nM | Not Active | – |
| CC(N)C(=O)N1CCC(Nc2ccc(-c3ccc(C(C)C)cc3)cc2C(N)=O)CC1 (stereo unspecified) | 88% | 370 nM | Not Active | – |
| CC(C)c1ccc(-c2ccc(NC3CCN(C(=O)CCCCCN)CC3)c(C(N)=O)c2)cc1 | 100% | 150 nM | Not Active | – |
| CC(=O)N1CCC(Nc2ccc(-c3ccc(C(C)C)cc3)cc2C(N)=O)CC1 | 100% | 55 nM | Not Active | – |
| CC(C)c1ccc(-c2ccc(N[C@H]3CCOC3)c(C(N)=O)c2)cc1 | 95% | 130 nM | Not Active | – |
| COc1ccc(-c2ccc(N[C@H]3CC[C@H](O)CC3)c(C(N)=O)c2)cc1 | 100% | 500 nM | Not Active | – |
| COC(=O)c1c(O)cc(O)c(Cl)c1CCC(=O)NC1=CC(=O)C(OC)=CC1=O | – | – | – | Kd [3]: 870 nM; Kd (Endoplasmin [4]): 520 nM |
| C#CCCCn1cnc(N)c2nc(Sc3ccc(C)cc3C)nc1-2 | – | – | – | IC50 (Endoplasmin [5]): 11800 nM; IC50 [6]: > 250000 nM; Ratio IC50 (Homo sapiens): > 21 |

| Compound | inhibition (Canis lupus familiaris) | IC50 [1] | inhibition (INH) [2] | other results |
| --- | --- | --- | --- | --- |
| NC(=O)c1cc(-c2ccc3ccccc3c2)ccc1N[C@H]1CC[C@H](O)CC1 | 75% | 12600 nM | Not Active | – |
| CC(C)CNc1ccc(-c2ccc(C(C)C)cc2)cc1C(N)=O | 96% | 2320 nM | Not Active | – |
| CC(C)c1cc(C(=O)N2Cc3ccc(CN4CCN(C)CC4)cc3C2)c(O)cc1O [ONALESPIB] | 100% | 20 nM | – | inhibition (INH) [7]: Active; IC50 (Heat shock protein HSP90): 22 nM; inhibition (INH) [8]: Active |
| Cc1cc(C)cc(-c2ccc(N[C@H]3CC[C@H](O)CC3)c(C(N)=O)c2)c1 | 72% | 19700 nM | Not Active | – |
| CC(C)c1ccc(-c2ccc(NC3CCN(C(=O)CCN)CC3)c(C(N)=O)c2)cc1 | 96% | 220 nM | Not Active | – |
| CC(C)c1ccc(-c2ccc(NC3CCN(C(=O)CN)CC3)c(C(N)=O)c2)cc1 | 100% | 210 nM | Not Active | – |
| CC(C)c1ccc(-c2ccc(NC3CCNCC3)c(C(N)=O)c2)cc1 | 100% | 470 nM | Not Active | – |
| COCCNc1ccc(-c2ccc(C(C)C)cc2)cc1C(N)=O | 96% | 930 nM | Not Active | – |
| CC(C)c1ccc(-c2ccc(NC3CCCC3)c(C(N)=O)c2)cc1 | 89% | 3110 nM | Not Active | – |
| NC(=O)c1cc(-c2c(Cl)cccc2Cl)ccc1N[C@H]1CC[C@H](O)CC1 | 100% | 140 nM | Not Active | – |
| CC(C)c1ccc(-c2ccc(NCC3CCCCC3)c(C(N)=O)c2)cc1 | inactive | – | Not Active | – |
| NC(=O)c1cc(-c2cc(Cl)cc(Cl)c2)ccc1N[C@H]1CC[C@H](O)CC1 | 66% | 24700 nM | Not Active | – |
| CC(C)(C)c1ccc(-c2ccc(N[C@H]3CC[C@H](O)CC3)c(C(N)=O)c2)cc1 | 100% | 790 nM | Not Active | – |
| CC(C)c1ccc(-c2ccc(NC3CCOCC3)c(C(N)=O)c2)cc1 | 100% | 73 nM | Not Active | – |
| CC(C)c1ccc(-c2ccc(NC3CCCCC3)c(C(N)=O)c2)cc1 | 97% | 370 nM | Not Active | – |

Further lines, with some results ahead:

| inhibition (Canis lupus familiaris) | IC50 [1] | inhibition (INH) [2] | Compound | other results |
| --- | --- | --- | --- | --- |
| 100% | 2030 nM | Not Active | NC(=O)c1cc(-c2cccc(Cl)c2)ccc1N[C@H]1CC[C@H](O)CC1 | – |
| 89% | 11500 nM | Not Active | COc1ccccc1-c1ccc(N[C@H]2CC[C@H](O)CC2)c(C(N)=O)c1 | – |
| 100% | 7 nM | Not Active | CCc1ccc(-c2ccc(N[C@H]3CC[C@H](O)CC3)c(C(N)=O)c2)cc1 | – |
| 100% | 2720 nM | Not Active | NC(=O)c1cc(-c2ccccc2Cl)ccc1N[C@H]1CC[C@H](O)CC1 | – |
| 100% | 310 nM | Not Active | NC(=O)c1cc(-c2cccc(Cl)c2Cl)ccc1N[C@H]1CC[C@H](O)CC1 | – |
| 93% | 2770 nM | Not Active | NC(=O)c1cc(-c2ccccc2)ccc1N[C@H]1CC[C@H](O)CC1 | – |
| 100% | 340 nM | Not Active | Cc1ccc(-c2ccc(N[C@H]3CC[C@H](O)CC3)c(C(N)=O)c2)cc1 | – |
| 81% | 460 nM | Not Active | Cc1cccc(-c2ccc(N[C@H]3CC[C@H](O)CC3)c(C(N)=O)c2)c1C | – |
| 100% | 1420 nM | Not Active | Cc1cccc(C)c1-c1ccc(N[C@H]2CC[C@H](O)CC2)c(C(N)=O)c1 | – |
| 100% | 53 nM | Not Active | CCCc1ccc(-c2ccc(N[C@H]3CC[C@H](O)CC3)c(C(N)=O)c2)cc1 | – |
| 0% | – | Not Active | NC(=O)c1cc(-c2cccc3ccccc23)ccc1N[C@H]1CC[C@H](O)CC1 | – |
| 100% | 4750 nM | Not Active | COc1cccc(-c2ccc(N[C@H]3CC[C@H](O)CC3)c(C(N)=O)c2)c1 | – |
| 91% | 1220 nM | Not Active | Cc1ccc(-c2ccc(N[C@H]3CC[C@H](O)CC3)c(C(N)=O)c2)c(C)c1 | – |
| 90% | 1810 nM | Not Active | Cc1ccccc1-c1ccc(N[C@H]2CC[C@H](O)CC2)c(C(N)=O)c1 | – |
| 100% | 1160 nM | Not Active | Cc1cccc(-c2ccc(N[C@H]3CC[C@H](O)CC3)c(C(N)=O)c2)c1 | – |
| 100% | 490 nM | Not Active | CCOc1ccc(-c2ccc(N[C@H]3CC[C@H](O)CC3)c(C(N)=O)c2)cc1 | – |
| 92% | 2060 nM | Not Active | CCc1ccccc1-c1ccc(N[C@H]2CC[C@H](O)CC2)c(C(N)=O)c1 | – |
